Source: ChEMBL document CHEMBL1221265, “Synthesis and in vitro antibacterial activity of novel fluoroquinolone derivatives containing substituted piperidines” (Bioorg Med Chem Lett, 2010)
In brackets after ≈: the same amount, converted by molar mass.

Columns and labels:
Streptococcus pneumoniae = assay: Antibacterial activity against Streptococcus pneumoniae ATCC 49619 after 18 to 24 hrs by agar dilution method; format: functional
Procedure, shortened: (§1)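 Agar dilution done to NCCLS recommendations. Plates incubated 18–24 h at 35 °C. MIC taken as the lowest concentration of compound that gave no visible bacterial growth.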

Klebsiella pneumoniae = assay: Antibacterial activity against Klebsiella pneumoniae 7 after 18 to 24 hrs by agar dilution method; format: functional; procedure, shortened: as §1
Streptococcus pyogenes = assay: Antibacterial activity against Streptococcus pyogenes 06-1 after 18 to 24 hrs by agar dilution method; format: functional; procedure, shortened: as §1
Pseudomonas aeruginosa = assay: Antibacterial activity against Pseudomonas aeruginosa 17 after 18 to 24 hrs by agar dilution method; format: functional; procedure, shortened: as §1
Staphylococcus aureus [1] = assay: Antibacterial activity against methicillin-resistant Staphylococcus aureus 08-52 after 18 to 24 hrs by agar dilution method; format: functional
Procedure, shortened: (§2)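 Agar dilution MIC per NCCLS recommendations. MIC is the lowest concentration giving no visible bacterial growth after incubation at 35 °C for 18–24 h.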

Shigella sonnei = assay: Antibacterial activity against Shigella sonnei 51592 after 18 to 24 hrs by agar dilution method; format: functional; procedure, shortened: as §1
Enterococcus faecalis = assay: Antibacterial activity against Enterococcus faecalis ATCC 29212 after 18 to 24 hrs by agar dilution method; format: functional; procedure, shortened: as §1
[2] = Cytotoxicity against african green monkey Vero cells after 48 hrs by CPE assay; format: cell-based; details: chlorocebus sabaeus
Enterobacter cloacae = assay: Antibacterial activity against Enterobacter cloacae 45301 after 18 to 24 hrs by agar dilution method; format: functional; procedure, shortened: as §1
[3] = tested on: Staphylococcus epidermidis; assay: Antibacterial activity against methicillin-resistant Staphylococcus epidermidis 08-18 after 18 to 24 hrs by agar dilution method; format: functional; procedure, shortened: as §2
Escherichia coli = assay: Antibacterial activity against Escherichia coli 26 after 18 to 24 hrs by agar dilution method; format: functional; procedure, shortened: as §1
Staphylococcus aureus [4] = assay: Antibacterial activity against Staphylococcus aureus ATCC 29213 after 18 to 24 hrs by agar dilution method; format: functional; procedure, shortened: as §1
[5] = tested on: Staphylococcus epidermidis; assay: Antibacterial activity against Staphylococcus epidermidis ATCC 12228 after 18 to 24 hrs by agar dilution method; format: functional; procedure, shortened: as §1

Compound	MIC (Streptococcus pneumoniae)	MIC (Klebsiella pneumoniae)	MIC (Streptococcus pyogenes)	MIC (Pseudomonas aeruginosa)	MIC (Staphylococcus aureus [1])	MIC (Shigella sonnei)	MIC (Enterococcus faecalis)	CC50 at 48 h [2]	MIC (Enterobacter cloacae)	MIC [3]	MIC (Escherichia coli)	MIC (Staphylococcus aureus [4])	MIC [5]
CO/N=C1/CCN(c2nc3c(cc2F)c(=O)c(C(=O)O)cn3C2CC2)CC1(C)CN (configuration not stated)	32 µg/mL (≈ 76.7 µM)	0.5 µg/mL (≈ 1.2 µM)	8 µg/mL (≈ 19.2 µM)	8 µg/mL (≈ 19.2 µM)	8 µg/mL (≈ 19.2 µM)	1 µg/mL (≈ 2.4 µM)	32 µg/mL (≈ 76.7 µM)	177 µg/mL (≈ 423 µM)	4 µg/mL (≈ 9.58 µM)	0.25 µg/mL (≈ 0.599 µM)	0.5 µg/mL (≈ 1.2 µM)	0.5 µg/mL (≈ 1.2 µM)	1 µg/mL (≈ 2.4 µM)
CCO/N=C1/CCN(c2nc3c(cc2F)c(=O)c(C(=O)O)cn3C2CC2)CC1(C)CN (configuration not stated)	4 µg/mL (≈ 9.27 µM)	1 µg/mL (≈ 2.32 µM)	16 µg/mL (≈ 37.1 µM)	16 µg/mL (≈ 37.1 µM)	8 µg/mL (≈ 18.5 µM)	1 µg/mL (≈ 2.32 µM)	4 µg/mL (≈ 9.27 µM)	44.2 µg/mL (≈ 102 µM)	8 µg/mL (≈ 18.5 µM)	0.25 µg/mL (≈ 0.579 µM)	1 µg/mL (≈ 2.32 µM)	0.25 µg/mL (≈ 0.579 µM)	0.5 µg/mL (≈ 1.16 µM)
CO/N=C1/CCN(c2nc3c(cc2F)c(=O)c(C(=O)O)cn3-c2ccc(F)cc2F)CC1(C)CN (configuration not stated)	64 µg/mL (≈ 131 µM)	128 µg/mL (≈ 262 µM)	64 µg/mL (≈ 131 µM)	32 µg/mL (≈ 65.4 µM)	128 µg/mL (≈ 262 µM)	8 µg/mL (≈ 16.3 µM)	> 128 µg/mL	88.4 µg/mL (≈ 181 µM)	32 µg/mL (≈ 65.4 µM)	2 µg/mL (≈ 4.09 µM)	8 µg/mL (≈ 16.3 µM)	1 µg/mL (≈ 2.04 µM)	2 µg/mL (≈ 4.09 µM)
CCO/N=C1/CCN(c2nc3c(cc2F)c(=O)c(C(=O)O)cn3-c2ccc(F)cc2F)CC1(C)CN (configuration not stated)	128 µg/mL (≈ 254 µM)	64 µg/mL (≈ 127 µM)	64 µg/mL (≈ 127 µM)	128 µg/mL (≈ 254 µM)	128 µg/mL (≈ 254 µM)	16 µg/mL (≈ 31.8 µM)	> 128 µg/mL	78.8 µg/mL (≈ 156 µM)	32 µg/mL (≈ 63.6 µM)	2 µg/mL (≈ 3.97 µM)	8 µg/mL (≈ 15.9 µM)	2 µg/mL (≈ 3.97 µM)	4 µg/mL (≈ 7.94 µM)
CO/N=C1/CCN(c2c(F)cc3c(=O)c(C(=O)O)cn(C4CC4)c3c2F)CC1(C)CN (configuration not stated)	32 µg/mL (≈ 73.7 µM)	64 µg/mL (≈ 147 µM)	32 µg/mL (≈ 73.7 µM)	16 µg/mL (≈ 36.8 µM)	16 µg/mL (≈ 36.8 µM)	1 µg/mL (≈ 2.3 µM)	64 µg/mL (≈ 147 µM)	88.4 µg/mL (≈ 203 µM)	4 µg/mL (≈ 9.21 µM)	0.25 µg/mL (≈ 0.575 µM)	0.5 µg/mL (≈ 1.15 µM)	0.25 µg/mL (≈ 0.575 µM)	0.25 µg/mL (≈ 0.575 µM)
CCO/N=C1/CCN(c2c(F)cc3c(=O)c(C(=O)O)cn(C4CC4)c3c2F)CC1(C)CN (configuration not stated)	8 µg/mL (≈ 17.8 µM)	2 µg/mL (≈ 4.46 µM)	16 µg/mL (≈ 35.7 µM)	16 µg/mL (≈ 35.7 µM)	8 µg/mL (≈ 17.8 µM)	2 µg/mL (≈ 4.46 µM)	2 µg/mL (≈ 4.46 µM)	62.5 µg/mL (≈ 139 µM)	16 µg/mL (≈ 35.7 µM)	0.25 µg/mL (≈ 0.557 µM)	2 µg/mL (≈ 4.46 µM)	0.125 µg/mL (≈ 0.279 µM)	0.25 µg/mL (≈ 0.557 µM)
CCn1cc(C(=O)O)c(=O)c2cc(F)c(N3CC/C(=N/OC)C(C)(CN)C3)c(F)c21 (configuration not stated)	128 µg/mL (≈ 303 µM)	64 µg/mL (≈ 152 µM)	64 µg/mL (≈ 152 µM)	64 µg/mL (≈ 152 µM)	32 µg/mL (≈ 75.8 µM)	8 µg/mL (≈ 18.9 µM)	128 µg/mL (≈ 303 µM)	315 µg/mL (≈ 746 µM)	32 µg/mL (≈ 75.8 µM)	2 µg/mL (≈ 4.73 µM)	8 µg/mL (≈ 18.9 µM)	1 µg/mL (≈ 2.37 µM)	2 µg/mL (≈ 4.73 µM)
CCO/N=C1/CCN(c2c(F)cc3c(=O)c(C(=O)O)cn(CC)c3c2F)CC1(C)CN (configuration not stated)	64 µg/mL (≈ 147 µM)	16 µg/mL (≈ 36.7 µM)	64 µg/mL (≈ 147 µM)	128 µg/mL (≈ 293 µM)	16 µg/mL (≈ 36.7 µM)	32 µg/mL (≈ 73.3 µM)	128 µg/mL (≈ 293 µM)	78.8 µg/mL (≈ 180 µM)	128 µg/mL (≈ 293 µM)	2 µg/mL (≈ 4.58 µM)	16 µg/mL (≈ 36.7 µM)	2 µg/mL (≈ 4.58 µM)	4 µg/mL (≈ 9.16 µM)
CO/N=C1/CCN(c2c(F)cc3c(=O)c(C(=O)O)cn(CCF)c3c2F)CC1(C)CN (configuration not stated)	128 µg/mL (≈ 291 µM)		128 µg/mL (≈ 291 µM)	64 µg/mL (≈ 145 µM)	64 µg/mL (≈ 145 µM)	16 µg/mL (≈ 36.3 µM)	> 128 µg/mL	315 µg/mL (≈ 715 µM)	64 µg/mL (≈ 145 µM)	2 µg/mL (≈ 4.54 µM)	8 µg/mL (≈ 18.2 µM)	2 µg/mL (≈ 4.54 µM)	4 µg/mL (≈ 9.08 µM)
CCO/N=C1/CCN(c2c(F)cc3c(=O)c(C(=O)O)cn(CCF)c3c2F)CC1(C)CN (configuration not stated)	128 µg/mL (≈ 282 µM)	64 µg/mL (≈ 141 µM)	128 µg/mL (≈ 282 µM)	128 µg/mL (≈ 282 µM)	64 µg/mL (≈ 141 µM)	64 µg/mL (≈ 141 µM)	128 µg/mL (≈ 282 µM)	157 µg/mL (≈ 347 µM)	64 µg/mL (≈ 141 µM)	4 µg/mL (≈ 8.8 µM)	16 µg/mL (≈ 35.2 µM)	2 µg/mL (≈ 4.4 µM)	4 µg/mL (≈ 8.8 µM)
CO/N=C1/CCN(c2c(F)cc3c(=O)c(C(=O)O)cn4c3c2OC[C@@H]4C)CC1(C)CN (some centres not stated)	128 µg/mL (≈ 296 µM)	128 µg/mL (≈ 296 µM)	64 µg/mL (≈ 148 µM)	32 µg/mL (≈ 74 µM)	64 µg/mL (≈ 148 µM)	8 µg/mL (≈ 18.5 µM)	128 µg/mL (≈ 296 µM)	177 µg/mL (≈ 409 µM)	16 µg/mL (≈ 37 µM)	1 µg/mL (≈ 2.31 µM)	4 µg/mL (≈ 9.25 µM)	1 µg/mL (≈ 2.31 µM)	2 µg/mL (≈ 4.62 µM)
C[C@H]1COc2c(N3CCN(C)CC3)c(F)cc3c(=O)c(C(=O)O)cn1c23.C[C@H]1COc2c(N3CCN(C)CC3)c(F)cc3c(=O)c(C(=O)O)cn1c23.O [LEVOFLOXACIN]			16 µg/mL	0.25 µg/mL	16 µg/mL	1 µg/mL	0.5 µg/mL	> 1000 µg/mL	0.125 µg/mL	0.125 µg/mL		0.125 µg/mL	0.25 µg/mL
